Tested on: U2OS
Test: Multiplex assay against U2OS
Type: toxicity, cell-based
Details: human
Summary of the method: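 Cells stained live at seeding with Hoechst33342, BioTracker Green Microtubule Cytoskeleton Dye, MitoTracker Red and Annexin V Alexa Fluor 680 were imaged on a CQ1 microscope at 37°C and 5% CO2 after compound addition. Their classification by CellPathfinder machine-learning gating ran from Hoechst high-intensity objects versus normal cells, to healthy, pyknosed or fragmented nuclei among normal cells, to mitotic or apoptotic among pyknosed cells. Tubulin, mitochondrial-mass and membrane-permeability phenotypes are per cents of healthy-nucleus cells.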

[1] = 12 h, 1 µM, compound concentration 1 uM, replicate 1
[2] = 12 h, 1 µM, compound concentration 1 uM, replicate 2
[3] = 12 h, 10 µM, compound concentration 10 uM, replicate 1
[4] = 12 h, 10 µM, compound concentration 10 uM, replicate 2
[5] = 24 h, 1 µM, compound concentration 1 uM, replicate 1
[6] = 24 h, 1 µM, compound concentration 1 uM, replicate 2
[7] = 24 h, 10 µM, compound concentration 10 uM, replicate 1
[8] = 24 h, 10 µM, compound concentration 10 uM, replicate 2
[9] = 48 h, 1 µM, compound concentration 1 uM, replicate 1
[10] = 48 h, 1 µM, compound concentration 1 uM, replicate 2
[11] = 48 h, 10 µM, compound concentration 10 uM, replicate 1
[12] = 48 h, 10 µM, compound concentration 10 uM, replicate 2

With `CCCCN(CC)c1nc(C)nc2c1c(C)cn2-c1c(C)cc(C)cc1C.Cl` the “Population Apoptotic (%)” value [1] was 33%, the “Population Healthy Nuclei (%)” value [1] was 76% and the “Population Hoechst High Intensity Objects (%)” value [1] was 8%. For the same compound, the “Population Membrane Permeable-Phenotype (%)” value [1] was 3%, the “Population Mitochondria Different-Phenotype (%)” value [1] was 7% and the “Population Mitotic Cells (%)” value [1] was 66%. For the same compound, the “Population Normal (%)” value [1] was 91%, the “Population Tubulin-Different-Phenotype (%)” value [1] was 6% and the “Total Cell Count” value [1] was 135. The “Population Apoptotic (%)” value [2] was 55%, the “Population Fragmented Nuclei (%)” value [2] was 13% and the “Population Healthy Nuclei (%)” value [2] was 77%. The “Population Hoechst High Intensity Objects (%)” value [2] was 3%, the “Population Membrane Permeable-Phenotype (%)” value [2] was 5% and the “Population Mitochondria Different-Phenotype (%)” value [2] was 8%. The “Population Mitotic Cells (%)” value [2] was 44%, the “Population Normal (%)” value [2] was 96% and the “Population Pyknosed Nuclei (%)” value [2] was 9%. The “Population Tubulin-Different-Phenotype (%)” value [2] was 14%, the “Total Cell Count” value [2] was 95 and the “Population Apoptotic (%)” value [3] was 65%. For the same compound, the “Population Fragmented Nuclei (%)” value [3] was 17%, the “Population Healthy Nuclei (%)” value [3] was 67% and the “Population Hoechst High Intensity Objects (%)” value [3] was 7%. For the same compound, the “Population Membrane Permeable-Phenotype (%)” value [3] was 2%, the “Population Mitochondria Different-Phenotype (%)” value [3] was 51% and the “Population Mitotic Cells (%)” value [3] was 35%. The “Population Normal (%)” value [3] was 92%, the “Population Pyknosed Nuclei (%)” value [3] was 14% and the “Population Tubulin-Different-Phenotype (%)” value [3] was 37%. For the same compound, the “Total Cell Count” value [3] was 145, the “Population Apoptotic (%)” value [4] was 20% and the “Population Fragmented Nuclei (%)” value [4] was 9%. For the same compound, the “Population Healthy Nuclei (%)” value [4] was 83%, the “Population Hoechst High Intensity Objects (%)” value [4] was 6% and the “Population Membrane Permeable-Phenotype (%)” value [4] was 4%. For the same compound, the “Population Mitochondria Different-Phenotype (%)” value [4] was 55%, the “Population Mitotic Cells (%)” value [4] was 80% and the “Population Normal (%)” value [4] was 93%. The “Population Pyknosed Nuclei (%)” value [4] was 6%, the “Population Tubulin-Different-Phenotype (%)” value [4] was 19% and the “Total Cell Count” value [4] was 78. The “Population Apoptotic (%)” value [5] was 27%, the “Population Fragmented Nuclei (%)” value [5] was 7% and the “Population Healthy Nuclei (%)” value [5] was 85%. The “Population Mitochondria Different-Phenotype (%)” value [5] was 8%, the “Population Mitotic Cells (%)” value [5] was 72% and the “Population Pyknosed Nuclei (%)” value [5] was 7%. The “Population Tubulin-Different-Phenotype (%)” value [5] was 9%, the “Total Cell Count” value [5] was 162 and the “Population Apoptotic (%)” value [6] was 29%. For the same compound, the “Population Fragmented Nuclei (%)” value [6] was 13%, the “Population Healthy Nuclei (%)” value [6] was 70% and the “Population Hoechst High Intensity Objects (%)” value [6] was 5%. The “Population Membrane Permeable-Phenotype (%)” value [6] was 3%, the “Population Mitochondria Different-Phenotype (%)” value [6] was 6% and the “Population Mitotic Cells (%)” value [6] was 70%. For the same compound, the “Population Normal (%)” value [6] was 94%, the “Population Pyknosed Nuclei (%)” value [6] was 15% and the “Population Tubulin-Different-Phenotype (%)” value [6] was 7%. The “Total Cell Count” value [6] was 116, the “Population Apoptotic (%)” value [7] was 68% and the “Population Fragmented Nuclei (%)” value [7] was 19%. The “Population Healthy Nuclei (%)” value [7] was 62%, the “Population Hoechst High Intensity Objects (%)” value [7] was 5% and the “Population Membrane Permeable-Phenotype (%)” value [7] was 2%. The “Population Mitochondria Different-Phenotype (%)” value [7] was 48%, the “Population Mitotic Cells (%)” value [7] was 32% and the “Population Normal (%)” value [7] was 94%. For the same compound, the “Population Pyknosed Nuclei (%)” value [7] was 17%, the “Population Tubulin-Different-Phenotype (%)” value [7] was 26% and the “Total Cell Count” value [7] was 152. For the same compound, the “Population Apoptotic (%)” value [8] was 25%, the “Population Fragmented Nuclei (%)” value [8] was 8% and the “Population Healthy Nuclei (%)” value [8] was 80%. The “Population Hoechst High Intensity Objects (%)” value [8] was 4%, the “Population Membrane Permeable-Phenotype (%)” value [8] was 3% and the “Population Mitochondria Different-Phenotype (%)” value [8] was 54%. The “Population Mitotic Cells (%)” value [8] was 75%, the “Population Normal (%)” value [8] was 95% and the “Population Pyknosed Nuclei (%)” value [8] was 11%. The “Population Tubulin-Different-Phenotype (%)” value [8] was 21%, the “Total Cell Count” value [8] was 74 and the “Population Apoptotic (%)” value [9] was 27%. The “Population Fragmented Nuclei (%)” value [9] was 5%, the “Population Healthy Nuclei (%)” value [9] was 86% and the “Population Hoechst High Intensity Objects (%)” value [9] was 3%. For the same compound, the “Population Membrane Permeable-Phenotype (%)” value [9] was 0%, the “Population Mitochondria Different-Phenotype (%)” value [9] was 10% and the “Population Mitotic Cells (%)” value [9] was 72%. The “Population Normal (%)” value [9] was 96%, the “Population Pyknosed Nuclei (%)” value [9] was 7% and the “Population Tubulin-Different-Phenotype (%)” value [9] was 7%. For the same compound, the “Total Cell Count” value [9] was 253, the “Population Apoptotic (%)” value [10] was 28% and the “Population Fragmented Nuclei (%)” value [10] was 8%. The “Population Healthy Nuclei (%)” value [10] was 82%, the “Population Hoechst High Intensity Objects (%)” value [10] was 1% and the “Population Membrane Permeable-Phenotype (%)” value [10] was 8%. The “Population Mitochondria Different-Phenotype (%)” value [10] was 14%, the “Population Mitotic Cells (%)” value [10] was 71% and the “Population Normal (%)” value [10] was 98%. For the same compound, the “Population Pyknosed Nuclei (%)” value [10] was 8%, the “Population Tubulin-Different-Phenotype (%)” value [10] was 13% and the “Total Cell Count” value [10] was 170. For the same compound, the “Population Apoptotic (%)” value [11] was 39%, the “Population Fragmented Nuclei (%)” value [11] was 18% and the “Population Healthy Nuclei (%)” value [11] was 68%. For the same compound, the “Population Hoechst High Intensity Objects (%)” value [11] was 6%, the “Population Membrane Permeable-Phenotype (%)” value [11] was 4% and the “Population Mitochondria Different-Phenotype (%)” value [11] was 30%. The “Population Mitotic Cells (%)” value [11] was 60%, the “Population Normal (%)” value [11] was 93% and the “Population Pyknosed Nuclei (%)” value [11] was 12%. For the same compound, the “Population Tubulin-Different-Phenotype (%)” value [11] was 26%, the “Total Cell Count” value [11] was 192 and the “Population Apoptotic (%)” value [12] was 38%. For the same compound, the “Population Fragmented Nuclei (%)” value [12] was 9%, the “Population Healthy Nuclei (%)” value [12] was 71% and the “Population Hoechst High Intensity Objects (%)” value [12] was 5%. For the same compound, the “Population Membrane Permeable-Phenotype (%)” value [12] was 6%, the “Population Mitochondria Different-Phenotype (%)” value [12] was 38% and the “Population Mitotic Cells (%)” value [12] was 61%. The “Population Normal (%)” value [12] was 94%, the “Population Pyknosed Nuclei (%)” value [12] was 18% and the “Population Tubulin-Different-Phenotype (%)” value [12] was 12%. The “Total Cell Count” value [12] was 119.

From ChEMBL document CHEMBL4689842, “EUbOPEN Chemogenomics Library wave 1” (2021)
